Assay results taken from ChEMBL document CHEMBL5058577, “EUbOPEN Chemogenomics Library 2 (Multiplex)” (2022).

Tested on: U2OS
Assay: Multiplex assay against U2OS
Assay type: toxicity, cell-based
Conditions: human
Procedure, shortened: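 Cells were classed with CellPathfinder machine-learning gating, first as Hoechst high-intensity objects or normal cells, then (normal cells) as healthy, pyknosed or fragmented nuclei, and finally (pyknosed cells) as mitotic or apoptotic. Staining of live cells at seeding used Hoechst33342, BioTracker Green Microtubule Cytoskeleton Dye, MitoTracker Red and Annexin V Alexa Fluor 680, with imaging on a CQ1 microscope at 37°C and 5% CO2 after compound addition. Tubulin, mitochondrial-mass and membrane-permeability phenotypes are per cents of healthy-nucleus cells.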

[1] = 12 h, 1 µM, compound concentration 1 uM, replicate 1
[2] = 12 h, 1 µM, compound concentration 1 uM, replicate 2
[3] = 12 h, 10 µM, compound concentration 10 uM, replicate 1
[4] = 12 h, 10 µM, compound concentration 10 uM, replicate 2
[5] = 24 h, 1 µM, compound concentration 1 uM, replicate 1
[6] = 24 h, 1 µM, compound concentration 1 uM, replicate 2
[7] = 24 h, 10 µM, compound concentration 10 uM, replicate 1
[8] = 24 h, 10 µM, compound concentration 10 uM, replicate 2
[9] = 48 h, 1 µM, compound concentration 1 uM, replicate 1
[10] = 48 h, 1 µM, compound concentration 1 uM, replicate 2
[11] = 48 h, 10 µM, compound concentration 10 uM, replicate 1
[12] = 48 h, 10 µM, compound concentration 10 uM, replicate 2

`O=C(NCC(=O)N1CC[C@H](N[C@H]2CC[C@@](O)(c3ccc(-c4ncccn4)cn3)CC2)C1)c1cccc(C(F)(F)F)c1` [PF-4136309] was tested, and the “Population Apoptotic (%)” value [1] was 79%, the “Population Fragmented Nuclei (%)” value [1] was 25% and the “Population Healthy Nuclei (%)” value [1] was 64%. For the same compound, the “Population Hoechst High Intensity Objects (%)” value [1] was 1%, the “Population Membrane Permeable-Phenotype (%)” value [1] was 6% and the “Population Mitochondria Different-Phenotype (%)” value [1] was 3%. The “Population Mitotic Cells (%)” value [1] was 20%, the “Population Normal (%)” value [1] was 98% and the “Population Pyknosed Nuclei (%)” value [1] was 9%. The “Population Tubulin-Different-Phenotype (%)” value [1] was 4%, the “Total Cell Count” value [1] was 249 and the “Population Apoptotic (%)” value [2] was 93%. The “Population Fragmented Nuclei (%)” value [2] was 13%, the “Population Healthy Nuclei (%)” value [2] was 74% and the “Population Hoechst High Intensity Objects (%)” value [2] was 4%. For the same compound, the “Population Membrane Permeable-Phenotype (%)” value [2] was 11%, the “Population Mitochondria Different-Phenotype (%)” value [2] was 5% and the “Population Mitotic Cells (%)” value [2] was 6%. The “Population Normal (%)” value [2] was 95%, the “Population Pyknosed Nuclei (%)” value [2] was 12% and the “Population Tubulin-Different-Phenotype (%)” value [2] was 8%. The “Total Cell Count” value [2] was 138, the “Population Apoptotic (%)” value [3] was 68% and the “Population Fragmented Nuclei (%)” value [3] was 25%. For the same compound, the “Population Healthy Nuclei (%)” value [3] was 62%, the “Population Hoechst High Intensity Objects (%)” value [3] was 4% and the “Population Membrane Permeable-Phenotype (%)” value [3] was 15%. For the same compound, the “Population Mitochondria Different-Phenotype (%)” value [3] was 4%, the “Population Mitotic Cells (%)” value [3] was 31% and the “Population Normal (%)” value [3] was 95%. For the same compound, the “Population Pyknosed Nuclei (%)” value [3] was 12%, the “Population Tubulin-Different-Phenotype (%)” value [3] was 9% and the “Total Cell Count” value [3] was 242. For the same compound, the “Population Apoptotic (%)” value [4] was 60%, the “Population Fragmented Nuclei (%)” value [4] was 22% and the “Population Healthy Nuclei (%)” value [4] was 66%. For the same compound, the “Population Hoechst High Intensity Objects (%)” value [4] was 1%, the “Population Membrane Permeable-Phenotype (%)” value [4] was 25% and the “Population Mitochondria Different-Phenotype (%)” value [4] was 10%. The “Population Mitotic Cells (%)” value [4] was 40%, the “Population Normal (%)” value [4] was 98% and the “Population Pyknosed Nuclei (%)” value [4] was 11%. For the same compound, the “Population Tubulin-Different-Phenotype (%)” value [4] was 11%, the “Total Cell Count” value [4] was 90 and the “Population Apoptotic (%)” value [5] was 80%. The “Population Fragmented Nuclei (%)” value [5] was 22%, the “Population Healthy Nuclei (%)” value [5] was 69% and the “Population Hoechst High Intensity Objects (%)” value [5] was 1%. For the same compound, the “Population Membrane Permeable-Phenotype (%)” value [5] was 4%, the “Population Mitochondria Different-Phenotype (%)” value [5] was 2% and the “Population Mitotic Cells (%)” value [5] was 20%. The “Population Normal (%)” value [5] was 98%, the “Population Pyknosed Nuclei (%)” value [5] was 8% and the “Population Tubulin-Different-Phenotype (%)” value [5] was 2%. For the same compound, the “Total Cell Count” value [5] was 304, the “Population Apoptotic (%)” value [6] was 91% and the “Population Fragmented Nuclei (%)” value [6] was 16%. The “Population Healthy Nuclei (%)” value [6] was 76%, the “Population Hoechst High Intensity Objects (%)” value [6] was 3% and the “Population Membrane Permeable-Phenotype (%)” value [6] was 5%. The “Population Mitochondria Different-Phenotype (%)” value [6] was 4%, the “Population Mitotic Cells (%)” value [6] was 8% and the “Population Normal (%)” value [6] was 96%. The “Population Pyknosed Nuclei (%)” value [6] was 7%, the “Total Cell Count” value [6] was 169 and the “Population Apoptotic (%)” value [7] was 83%. The “Population Fragmented Nuclei (%)” value [7] was 23%, the “Population Healthy Nuclei (%)” value [7] was 62% and the “Population Hoechst High Intensity Objects (%)” value [7] was 3%. For the same compound, the “Population Membrane Permeable-Phenotype (%)” value [7] was 10%, the “Population Mitochondria Different-Phenotype (%)” value [7] was 3% and the “Population Mitotic Cells (%)” value [7] was 16%. The “Population Normal (%)” value [7] was 96%, the “Population Pyknosed Nuclei (%)” value [7] was 13% and the “Population Tubulin-Different-Phenotype (%)” value [7] was 3%. For the same compound, the “Total Cell Count” value [7] was 271, the “Population Apoptotic (%)” value [8] was 75% and the “Population Fragmented Nuclei (%)” value [8] was 21%. The “Population Healthy Nuclei (%)” value [8] was 70%, the “Population Hoechst High Intensity Objects (%)” value [8] was 0% and the “Population Membrane Permeable-Phenotype (%)” value [8] was 15%. The “Population Mitochondria Different-Phenotype (%)” value [8] was 11%, the “Population Mitotic Cells (%)” value [8] was 25% and the “Population Normal (%)” value [8] was 99%. For the same compound, the “Population Pyknosed Nuclei (%)” value [8] was 7%, the “Population Tubulin-Different-Phenotype (%)” value [8] was 7% and the “Total Cell Count” value [8] was 102. The “Population Apoptotic (%)” value [9] was 87%, the “Population Fragmented Nuclei (%)” value [9] was 14% and the “Population Healthy Nuclei (%)” value [9] was 74%. For the same compound, the “Population Hoechst High Intensity Objects (%)” value [9] was 2%, the “Population Membrane Permeable-Phenotype (%)” value [9] was 4% and the “Population Mitochondria Different-Phenotype (%)” value [9] was 3%. The “Population Mitotic Cells (%)” value [9] was 12%, the “Population Normal (%)” value [9] was 97% and the “Population Pyknosed Nuclei (%)” value [9] was 11%. For the same compound, the “Population Tubulin-Different-Phenotype (%)” value [9] was 3%, the “Total Cell Count” value [9] was 443 and the “Population Apoptotic (%)” value [10] was 96%. For the same compound, the “Population Fragmented Nuclei (%)” value [10] was 12%, the “Population Healthy Nuclei (%)” value [10] was 75% and the “Population Hoechst High Intensity Objects (%)” value [10] was 3%. For the same compound, the “Population Membrane Permeable-Phenotype (%)” value [10] was 6%, the “Population Mitotic Cells (%)” value [10] was 4% and the “Population Normal (%)” value [10] was 96%. The “Population Tubulin-Different-Phenotype (%)” value [10] was 4%, the “Total Cell Count” value [10] was 224 and the “Population Apoptotic (%)” value [11] was 69%. For the same compound, the “Population Fragmented Nuclei (%)” value [11] was 22%, the “Population Healthy Nuclei (%)” value [11] was 61% and the “Population Hoechst High Intensity Objects (%)” value [11] was 4%. The “Population Membrane Permeable-Phenotype (%)” value [11] was 9%, the “Population Mitochondria Different-Phenotype (%)” value [11] was 5% and the “Population Mitotic Cells (%)” value [11] was 30%. The “Population Normal (%)” value [11] was 95%, the “Population Pyknosed Nuclei (%)” value [11] was 15% and the “Population Tubulin-Different-Phenotype (%)” value [11] was 4%. For the same compound, the “Total Cell Count” value [11] was 360, the “Population Apoptotic (%)” value [12] was 92% and the “Population Fragmented Nuclei (%)” value [12] was 20%. The “Population Healthy Nuclei (%)” value [12] was 60%, the “Population Hoechst High Intensity Objects (%)” value [12] was 0% and the “Population Membrane Permeable-Phenotype (%)” value [12] was 15%. For the same compound, the “Population Mitochondria Different-Phenotype (%)” value [12] was 8%, the “Population Mitotic Cells (%)” value [12] was 7% and the “Population Normal (%)” value [12] was 100%. The “Population Pyknosed Nuclei (%)” value [12] was 18% and the “Total Cell Count” value [12] was 138.
